Experimental data published in ChEMBL document CHEMBL4266015, “Scaffold Ranking and Positional Scanning Identify Novel Neurite Outgrowth Promoters with Nanomolar Potency” (2018).

Test: Induction of neurite outgrowth in rat hippocampal neurons assessed as neurite total length at 250 ng/ml after 48 hrs relative to control
Assay type: functional, Hippocampal neurone
Method in brief: (§1)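 E18 rat hippocampal neurons were plated on PDL at 1800 cells/well in NbActive4, adhered 2 h, then treated with compound prediluted in medium at 4× final for 48 h. Cells were fixed, stained for βIII-tubulin, imaged and auto-traced. Mean neurite total length is a percentage of DMSO vehicle wells on the same plate. ML-7 was the positive control and plates with Z-factor >0.5 were accepted.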

SMILES	Activity [%]
C[C@@H]1CN(CCCC[C@H]2CNC(CC3CCCC3)=N2)C(=S)N1CCCC1CCCCC1	245.7679
CC1CCC(CCN2C(=S)N(CCCC[C@H]3CNC(CCCCc4ccccc4)=N3)C[C@H]2C)CC1 (some centres undefined)	237.6
CC1CCC(CN2C(=S)N(CCCC[C@H]3CNC(CCCc4ccccc4)=N3)C[C@H]2c2ccccc2)CC1 (some centres undefined)	244.7
CC(C)C[C@@H]1CN(CCCC[C@H]2CNC(CCCc3ccccc3)=N2)C(=S)N1CC1CCC(C)CC1 (some centres undefined)	240
CC(C)CCCCN1C(=S)N(CCCC[C@H]2CNC(CCCCc3ccccc3)=N2)C[C@H]1C	257.3265
CCC(C)CC1=N[C@@H](CCCCN2C[C@@H](c3ccccc3)N(CCCC3CCCCC3)C2=S)CN1 (some centres undefined)	221.9
C[C@@H]1CN(CCCC[C@H]2CNC(CCCCc3ccccc3)=N2)C(=S)N1CCCC1CCCCC1	246.6
CC(C)CCCCN1C(=S)N(CCCC[C@H]2CNC(CC3CCCC3)=N2)C[C@H]1c1ccccc1	277.9
CCC(C)C1=N[C@@H](CCCCN2C[C@@H](CC(C)C)N(CC3CCC(C)CC3)C2=S)CN1 (some centres undefined)	236
CCC(C)CC1=N[C@@H](CCCCN2C[C@@H](C)N(CCCCC(C)C)C2=S)CN1 (some centres undefined)	209.2
S=C1N(CCCC[C@H]2CNC(CCCCc3ccccc3)=N2)C[C@@H](c2ccccc2)N1CCCC1CCCCC1	221.8
CCC(C)CC1=N[C@@H](CCCCN2C[C@@H](CC(C)C)N(CCCC3CCCCC3)C2=S)CN1 (some centres undefined)	253.1
CCC(C)CC1=N[C@@H](CCCCN2C[C@@H](C)N(CCCC3CCCCC3)C2=S)CN1 (some centres undefined)	246.1

Test: Induction of neurite outgrowth in rat hippocampal neurons assessed as neurite total length at 15.625 ng/ml after 48 hrs relative to control
Assay type: functional, Hippocampal neurone
Method in brief: as §1

SMILES	Activity [%]
C[C@@H]1CN(CCCC[C@H]2CNC(CC3CCCC3)=N2)C(=S)N1CCCC1CCCCC1	104.7
CC1CCC(CCN2C(=S)N(CCCC[C@H]3CNC(CCCCc4ccccc4)=N3)C[C@H]2C)CC1 (some centres undefined)	88.36
CC1CCC(CN2C(=S)N(CCCC[C@H]3CNC(CCCc4ccccc4)=N3)C[C@H]2c2ccccc2)CC1 (some centres undefined)	184.9
CC(C)C[C@@H]1CN(CCCC[C@H]2CNC(CCCc3ccccc3)=N2)C(=S)N1CC1CCC(C)CC1 (some centres undefined)	144.9
CC(C)CCCCN1C(=S)N(CCCC[C@H]2CNC(CCCCc3ccccc3)=N2)C[C@H]1C	116.4
CCC(C)CC1=N[C@@H](CCCCN2C[C@@H](c3ccccc3)N(CCCC3CCCCC3)C2=S)CN1 (some centres undefined)	139
C[C@@H]1CN(CCCC[C@H]2CNC(CCCCc3ccccc3)=N2)C(=S)N1CCCC1CCCCC1	100.8
CC(C)CCCCN1C(=S)N(CCCC[C@H]2CNC(CC3CCCC3)=N2)C[C@H]1c1ccccc1	173.9
CCC(C)C1=N[C@@H](CCCCN2C[C@@H](CC(C)C)N(CC3CCC(C)CC3)C2=S)CN1 (some centres undefined)	131.1
CCC(C)CC1=N[C@@H](CCCCN2C[C@@H](C)N(CCCCC(C)C)C2=S)CN1 (some centres undefined)	92.45
S=C1N(CCCC[C@H]2CNC(CCCCc3ccccc3)=N2)C[C@@H](c2ccccc2)N1CCCC1CCCCC1	143.7
CCC(C)CC1=N[C@@H](CCCCN2C[C@@H](CC(C)C)N(CCCC3CCCCC3)C2=S)CN1 (some centres undefined)	158.9
CCC(C)CC1=N[C@@H](CCCCN2C[C@@H](C)N(CCCC3CCCCC3)C2=S)CN1 (some centres undefined)	102.3

Test: Induction of neurite outgrowth in rat hippocampal neurons assessed as neurite total length after 48 hrs
Assay type: functional, Hippocampal neurone
Method in brief: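 Dissociated E18 rat hippocampal neurons were seeded on PDL-coated plates at 1800 cells/well in NbActive4 and allowed to adhere 2 h. Compounds were prediluted in medium at 4× final and added, then cells were grown 48 h (2 DIV). Wells were fixed, immunostained for βIII-tubulin and imaged by automated tracing. ED200% and ED300% values were linearly interpolated from dose-response curves of mean neurite total length.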

SMILES	ED200 [nM]	ED300 [nM]
CC1CCC(CN2C(=S)N(CCCC[C@H]3CNC(CCCc4ccccc4)=N3)C[C@H]2c2ccccc2)CC1 (some centres undefined)	17	>471
CC(C)C[C@@H]1CN(CCCC[C@H]2CNC(CCCc3ccccc3)=N2)C(=S)N1CC1CCC(C)CC1 (some centres undefined)	25	461
CCC(C)C1=N[C@@H](CCCCN2C[C@@H](CC(C)C)N(CC3CCC(C)CC3)C2=S)CN1 (some centres undefined)	10	53

Test: Induction of neurite outgrowth in rat hippocampal neurons assessed as neurite total length at 125 ng/ml after 48 hrs relative to control
Assay type: functional, Hippocampal neurone
Method in brief: as §1

SMILES	Activity [%]
C[C@@H]1CN(CCCC[C@H]2CNC(CC3CCCC3)=N2)C(=S)N1CCCC1CCCCC1	250.7
CC1CCC(CCN2C(=S)N(CCCC[C@H]3CNC(CCCCc4ccccc4)=N3)C[C@H]2C)CC1 (some centres undefined)	70.33
CC1CCC(CN2C(=S)N(CCCC[C@H]3CNC(CCCc4ccccc4)=N3)C[C@H]2c2ccccc2)CC1 (some centres undefined)	269.1
CC(C)C[C@@H]1CN(CCCC[C@H]2CNC(CCCc3ccccc3)=N2)C(=S)N1CC1CCC(C)CC1 (some centres undefined)	256.9
CC(C)CCCCN1C(=S)N(CCCC[C@H]2CNC(CCCCc3ccccc3)=N2)C[C@H]1C	160.4
CCC(C)CC1=N[C@@H](CCCCN2C[C@@H](c3ccccc3)N(CCCC3CCCCC3)C2=S)CN1 (some centres undefined)	245.5
C[C@@H]1CN(CCCC[C@H]2CNC(CCCCc3ccccc3)=N2)C(=S)N1CCCC1CCCCC1	209.7
CC(C)CCCCN1C(=S)N(CCCC[C@H]2CNC(CC3CCCC3)=N2)C[C@H]1c1ccccc1	249.2
CCC(C)C1=N[C@@H](CCCCN2C[C@@H](CC(C)C)N(CC3CCC(C)CC3)C2=S)CN1 (some centres undefined)	268.2
CCC(C)CC1=N[C@@H](CCCCN2C[C@@H](C)N(CCCCC(C)C)C2=S)CN1 (some centres undefined)	169.1
S=C1N(CCCC[C@H]2CNC(CCCCc3ccccc3)=N2)C[C@@H](c2ccccc2)N1CCCC1CCCCC1	254.2
CCC(C)CC1=N[C@@H](CCCCN2C[C@@H](CC(C)C)N(CCCC3CCCCC3)C2=S)CN1 (some centres undefined)	252.9
CCC(C)CC1=N[C@@H](CCCCN2C[C@@H](C)N(CCCC3CCCCC3)C2=S)CN1 (some centres undefined)	196.1

Test: Induction of neurite outgrowth in rat hippocampal neurons assessed as neurite total length at 31.25 ng/ml after 48 hrs relative to control
Assay type: functional, Hippocampal neurone
Method in brief: as §1

SMILES	Activity [%]
C[C@@H]1CN(CCCC[C@H]2CNC(CC3CCCC3)=N2)C(=S)N1CCCC1CCCCC1	157.6
CC1CCC(CCN2C(=S)N(CCCC[C@H]3CNC(CCCCc4ccccc4)=N3)C[C@H]2C)CC1 (some centres undefined)	101.9
CC1CCC(CN2C(=S)N(CCCC[C@H]3CNC(CCCc4ccccc4)=N3)C[C@H]2c2ccccc2)CC1 (some centres undefined)	174.3
CC(C)C[C@@H]1CN(CCCC[C@H]2CNC(CCCc3ccccc3)=N2)C(=S)N1CC1CCC(C)CC1 (some centres undefined)	197
CC(C)CCCCN1C(=S)N(CCCC[C@H]2CNC(CCCCc3ccccc3)=N2)C[C@H]1C	100.5
CCC(C)CC1=N[C@@H](CCCCN2C[C@@H](c3ccccc3)N(CCCC3CCCCC3)C2=S)CN1 (some centres undefined)	200.8
C[C@@H]1CN(CCCC[C@H]2CNC(CCCCc3ccccc3)=N2)C(=S)N1CCCC1CCCCC1	122.1
CC(C)CCCCN1C(=S)N(CCCC[C@H]2CNC(CC3CCCC3)=N2)C[C@H]1c1ccccc1	234.3
CCC(C)C1=N[C@@H](CCCCN2C[C@@H](CC(C)C)N(CC3CCC(C)CC3)C2=S)CN1 (some centres undefined)	216.3
CCC(C)CC1=N[C@@H](CCCCN2C[C@@H](C)N(CCCCC(C)C)C2=S)CN1 (some centres undefined)	115.6
S=C1N(CCCC[C@H]2CNC(CCCCc3ccccc3)=N2)C[C@@H](c2ccccc2)N1CCCC1CCCCC1	208.9
CCC(C)CC1=N[C@@H](CCCCN2C[C@@H](CC(C)C)N(CCCC3CCCCC3)C2=S)CN1 (some centres undefined)	178.9
CCC(C)CC1=N[C@@H](CCCCN2C[C@@H](C)N(CCCC3CCCCC3)C2=S)CN1 (some centres undefined)	121.4

Test: Induction of neurite outgrowth in rat hippocampal neurons assessed as neurite total length at 62.5 ng/ml after 48 hrs relative to control
Assay type: functional, Hippocampal neurone
Method in brief: as §1

SMILES	Activity [%]
C[C@@H]1CN(CCCC[C@H]2CNC(CC3CCCC3)=N2)C(=S)N1CCCC1CCCCC1	188
CC1CCC(CCN2C(=S)N(CCCC[C@H]3CNC(CCCCc4ccccc4)=N3)C[C@H]2C)CC1 (some centres undefined)	117.7
CC1CCC(CN2C(=S)N(CCCC[C@H]3CNC(CCCc4ccccc4)=N3)C[C@H]2c2ccccc2)CC1 (some centres undefined)	237.5
CC(C)C[C@@H]1CN(CCCC[C@H]2CNC(CCCc3ccccc3)=N2)C(=S)N1CC1CCC(C)CC1 (some centres undefined)	246.7
CC(C)CCCCN1C(=S)N(CCCC[C@H]2CNC(CCCCc3ccccc3)=N2)C[C@H]1C	124.2
CCC(C)CC1=N[C@@H](CCCCN2C[C@@H](c3ccccc3)N(CCCC3CCCCC3)C2=S)CN1 (some centres undefined)	257.2
C[C@@H]1CN(CCCC[C@H]2CNC(CCCCc3ccccc3)=N2)C(=S)N1CCCC1CCCCC1	122
CC(C)CCCCN1C(=S)N(CCCC[C@H]2CNC(CC3CCCC3)=N2)C[C@H]1c1ccccc1	279.6
CCC(C)C1=N[C@@H](CCCCN2C[C@@H](CC(C)C)N(CC3CCC(C)CC3)C2=S)CN1 (some centres undefined)	253.6
CCC(C)CC1=N[C@@H](CCCCN2C[C@@H](C)N(CCCCC(C)C)C2=S)CN1 (some centres undefined)	155
S=C1N(CCCC[C@H]2CNC(CCCCc3ccccc3)=N2)C[C@@H](c2ccccc2)N1CCCC1CCCCC1	251.6
CCC(C)CC1=N[C@@H](CCCCN2C[C@@H](CC(C)C)N(CCCC3CCCCC3)C2=S)CN1 (some centres undefined)	261.9
CCC(C)CC1=N[C@@H](CCCCN2C[C@@H](C)N(CCCC3CCCCC3)C2=S)CN1 (some centres undefined)	142.6

Test: Induction of neurite outgrowth in rat hippocampal neurons assessed as neurite total length at 500 ng/ml after 48 hrs relative to control
Assay type: functional, Hippocampal neurone
Method in brief: as §1

SMILES	Activity [%]
C[C@@H]1CN(CCCC[C@H]2CNC(CC3CCCC3)=N2)C(=S)N1CCCC1CCCCC1	304.4
CC1CCC(CCN2C(=S)N(CCCC[C@H]3CNC(CCCCc4ccccc4)=N3)C[C@H]2C)CC1 (some centres undefined)	296.9
CC1CCC(CN2C(=S)N(CCCC[C@H]3CNC(CCCc4ccccc4)=N3)C[C@H]2c2ccccc2)CC1 (some centres undefined)	221.2261
CC(C)C[C@@H]1CN(CCCC[C@H]2CNC(CCCc3ccccc3)=N2)C(=S)N1CC1CCC(C)CC1 (some centres undefined)	224.4
CC(C)CCCCN1C(=S)N(CCCC[C@H]2CNC(CCCCc3ccccc3)=N2)C[C@H]1C	346.7
CCC(C)CC1=N[C@@H](CCCCN2C[C@@H](c3ccccc3)N(CCCC3CCCCC3)C2=S)CN1 (some centres undefined)	228.1
C[C@@H]1CN(CCCC[C@H]2CNC(CCCCc3ccccc3)=N2)C(=S)N1CCCC1CCCCC1	242.7
CC(C)CCCCN1C(=S)N(CCCC[C@H]2CNC(CC3CCCC3)=N2)C[C@H]1c1ccccc1	273
CCC(C)C1=N[C@@H](CCCCN2C[C@@H](CC(C)C)N(CC3CCC(C)CC3)C2=S)CN1 (some centres undefined)	264.4
CCC(C)CC1=N[C@@H](CCCCN2C[C@@H](C)N(CCCCC(C)C)C2=S)CN1 (some centres undefined)	323.0821
S=C1N(CCCC[C@H]2CNC(CCCCc3ccccc3)=N2)C[C@@H](c2ccccc2)N1CCCC1CCCCC1	183.5
CCC(C)CC1=N[C@@H](CCCCN2C[C@@H](CC(C)C)N(CCCC3CCCCC3)C2=S)CN1 (some centres undefined)	264.0755
CCC(C)CC1=N[C@@H](CCCCN2C[C@@H](C)N(CCCC3CCCCC3)C2=S)CN1 (some centres undefined)	357.5
